Measurements as given in the EternaBench riboswitch data.

Tested on: MS2 coat protein
Assay: apparent Kd, MS2 coat protein; higher = weaker binding; RNA-MaP array; FMN 200 µM where present
Summary of the method: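 The apparent Kd comes from binding curves fitted cluster by cluster, filtered, and summarised as a median. Those curves followed SNAP-549-labelled MS2 coat protein from 0.7 or 1.5 nM, doubling to 3 µM, on Illumina sequencing-chip clusters where stalled E. coli RNA polymerase had transcribed the designs, without and then with constant ligand. The buffer was 100 mM Tris-HCl pH 7.5, 80 mM KCl, 4 mM MgCl2, BSA, DTT, yeast tRNA and Tween-20, and green signal was normalised to red-channel RNA signal and control-cluster median Fmax.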

[1] = designed as: ON switch for flavin mononucleotide, no ligand
[2] = ligand present: flavin mononucleotide, designed as: ON switch for flavin mononucleotide
[3] = designed as: OFF switch for flavin mononucleotide, no ligand
[4] = ligand present: flavin mononucleotide, designed as: OFF switch for flavin mononucleotide

| Sequence | apparent Kd [1] | apparent Kd [2] | apparent Kd [3] | apparent Kd [4] |
| --- | --- | --- | --- | --- |
| AUACUCAUGUAAGGAUAUGCAGCCGAAACGGCUGCAGAAGGUACUAUAAUACAUGAGGAUCACCCAUGUCAAAAUUAAAUAGUU | 185 nM | 31.7 nM | – | – |
| GAUUAACAUGAGGAUCACCCAUGUGAGGAUAUGGACUUGCCCACUUAACCAUUAGAGUCUAGAAGGCGCAUCUA | – | – | 29.4 nM | 25.5 nM |
| GUAGCAUACCGAGGAUAUUCUUAUAAUAAAUAAACAUGAGGAUCACCCAUGUGGCGAAAGCCAAGGGAGAAGGCGGAAUGCUAC | 87.7 nM | 20.1 nM | – | – |
| GAGCCCUAAGGAUAUAGAAGGUCCAACAUGAGGAUCACCCAUGUACGGUGUGGACGUGGGCUAGAAGGUGGAACUU | – | – | 188 nM | 147 nM |
| UUACUUCAUGAGAAGGACAUGAGGAUCACCCAUGUAGGAUAUCGUGGGAGACUGGUAUUGAAUCUUCGGAUUCAAUACCUGUCU | 59.7 nM | 9.3 nM | – | – |
| UGAUAGGACAGAGGAUAUACGUGCUAGAGAUACUAGCAAAAUAUCCUUACAUGAGGAUCACCCAUGUAGAAGGCUGUCCUAUCU | – | – | 20 nM | 20.2 nM |
| UUAGUCAUGUAAGGAUAUCCGAUGCGAAGCGUUGGAGAAGGUACAUGAGGAUCACCCAUGUUCUGCGUCUGAGUACAGAUGCUA | – | – | 494 nM | 174 nM |
| UGCAUGUAAGGAUAUGCAUCCGCCAAAGAACCGGCGCCACAGCAGAAGGUACAUGAGGAUCACCCAUGUGUCCC | – | – | 15.1 nM | 29.1 nM |
| ACAUGAGGAUCACCCAUGUAUACAUAGGAUAUUGGUGAUCAGGGAUGUUUUACAGGAUAUGUCUGCGAGAAGGAUGCAAGAUGU | 398 nM | 69 nM | – | – |
| AAAAAACAUGAGGAUCACCCAUGUCAGGAUAUUCGAAAAAAAAAAAAAAAAAAAAAAAGGAGAAGGGACGAAAA | – | – | 60.1 nM | 50 nM |
| CGCUACUACCAGAAGGACAUGAGGAUCACCCAUGUAGGAUAUGGGUUACAAGUACCAGUGUAGAGAAACUACGCUACAGUAGCG | 29.8 nM | 8.3 nM | – | – |
| AAUUAGGUCACAGGAUAUACUACAUCCAAUGCUGUAGAAGGGUGACACAUUCUGUGCAGACAUGAGGAUCACCCAUGUAACCAC | 27.9 nM | 12.8 nM | – | – |
| ACCAAUGGAGGAUAUACAUGAGGAUCACCCAUGUUUAUCCUACAUAGGUGAAAAACAUGUAGAAGGCCAUUGGA | – | – | 14.8 nM | 13.2 nM |
| GGUGGCGACGAGAAGGUUCACACAUGAGGAUCACCCAUGUAUGACAUGAGGAUCACCCAUGUAAGGGAGGAUAUUGGAUUUACC | – | – | 92.8 nM | 91.4 nM |
| GUAAACCGGUGAGGAUAUUUAUAAUAGAGCUUUAUGAUAUACAUGAGGAUCACCCAUGUUACUUUAAAGAAGGCAUCGGAAAUG | – | – | 21.4 nM | 17.2 nM |
| UUAAUUCGAAACAUGAGGAUCACCCAUGUGUUGUGGUUAAUAUAGGAUAUGUGGAUACUUUUUUGACAGAAGGAUGAUGGUACU | 13.3 nM | 11.6 nM | – | – |
| UCCAAACUUGGACUUGGUGGUGCAUAGGAUAUCCUUGGACAUGAGGAUCACCCAUGUACAACUGUGGAGAAGGGUGCAGGGCCU | 427 nM | 91.3 nM | – | – |
| GCUAAGGGAGGAUAUACAUGAGGAUCACCCAUGUAGUCGCUGCGUUUCAUUAUCCAAGGUAGAAGGCCCAAAAU | – | – | 25.4 nM | 36 nM |
| AUCAGCUCGUCAGGAUAUACGUCACUGCGUCAGCAGUGUGGUAAGAUCACAUGAGGAUCACCCAUGUAGAAGGGACGAGCUGAC | – | – | 14.2 nM | 306 nM |
| CUAGCAACAUGAGGAUCACCCAUGUAGGAUAUCGCUAUUGUAAUCAUGAAACAUGAUUACAAUAGCGAGAAGGACAUAUGCUAG | – | – | 6.44 nM | 9.28 nM |
| AUUAUAUAGUUAGGAUAUUGAUUAUUAUUUUAACAUGAGGAUCACCCAUGUAGCCUUAUGUAUAACAAGAAGGAACAUUUAUUA | – | – | 114 nM | 132 nM |
| CUCUUGUCAGGAUAUACGUACGCUUCGGCGGCGAGGAUCAUGUAGAAGGGACAUGAGGAUCACCCAUGUUAGAC | – | – | 41.6 nM | 44 nM |
| CUGUGACGGUGCGCAAGUGGACGGAGAAGGGACACAUGAGGAUCACCCAUGUGAGCCUGCUAUUGUCAGGAUAUCCGUUCGUAC | – | – | 8.69 nM | 13.8 nM |
| GGUUAAUAUCGAGGAUAUGUCUAGACACAUGAGGAUCACCCAUGUAUGUGUAUAGAAGGCGAUAUUAACAGCAUGUUACAUGCU | 40.8 nM | 16 nM | – | – |
| GGGAUGCUAGGAUAUACAUCGGGCUCCAGGAUGUUCCGGGAACAUGAGGAUCACCCAUGUAGAAGGAGCGUAUG | – | – | 80.4 nM | 50.6 nM |
| UUAUUAUAUGUAGGAUAUGCAUAUUAUCAUUGUGCAGAAGGACAUGAGGAUCACCCAUGUAUAUUAUUAUUAUAUAUUAUAUAU | – | – | 17.5 nM | 18.5 nM |
| AAUAAUAAUGUCAGGAUAUCUAGAGCCUCGGCUCUAGAGAAGGGACAUGAGGAUCACCCAUGUCACUCAAUAAU | – | – | 17.9 nM | 24.3 nM |
| UGUGGCGGUCAGAAGGCAACGUUGACAUGAGGAUCACCCAUGUUACCCUUGAGGAUAUGGCGGGCCUCACGUCGGUGGUAAUGA | 93.8 nM | 23.3 nM | – | – |

| Sequence | apparent Kd [1] | apparent Kd [2] | apparent Kd [3] | apparent Kd [4] |
| --- | --- | --- | --- | --- |
| AGCUAGUCAGGAUAUACGAACAUGUCGAAAGACGUGAGGGAACAUGAGGAUCACCCAUGUAGAAGGGACUAGCA | – | – | 30.6 nM | 36.2 nM |
| CAUUAAUUCAUUAUAGUAAUUAUACAGGAUAUGUAACAUGAGGAUCACCCAUGUAUUCUUGGUAAACAGAAGGGUAUUACAAGU | – | – | 13.7 nM | 12.8 nM |
| GCACUGGAUGUAGGAUAUCAGGACGAUAAGUCCUGAGAAGGACAUGAGGAUCACCCAUGUGAAAAUUACCAGUGCAAUAAUAUA | – | – | 14.4 nM | 39.9 nM |
| UGAAAUCAUGUAGGAUAUGCAUGGCGAAGCUACGCAGAAGGACAUGAGGAUCACCCAUGUUCUGGCUACCGGAUACGGUGGCAA | – | – | 22 nM | 105 nM |
| GAUCCUCGGUCAGGAUAUCCCGGCCGGCGGCCGGGAGAAGGGACAUGAGGAUCACCCAUGUUUCGGUCCUUACCCGCUUGGGUC | – | – | 34 nM | 37.1 nM |
| AAUUAUUGAUGAGGAUAUUGUGGUGAAACACCACAAGAAGGCAUUAUACACAUGAGGAUCACCCAUGUGAGCCUGAUGCAUAUA | – | – | 17.3 nM | 28.9 nM |
| ACUAAGGAGGUAGGAUAUUGUGUGGUGGCCGGGCUCCCACGGCGAGCGGCACAAGAAGGAUCCCAACAUGAGGAUCACCCAUGU | 48.9 nM | 26.1 nM | – | – |
| ACUAUACGAGGAUAUACUGUCAGUACUCAGAGAUUAAUGUGACAUGAGGAUCACCCAUGUAGAAGGCGUUUACU | – | – | 31.9 nM | 35.3 nM |
| GAUCCUUCUGUUAGGAUAUGCUACGGGCUUCCGCAGCAGAAGGAACAUGAGGAUCACCCAUGUCAAAUAAAAUC | – | – | 37.1 nM | 168 nM |
| AGUAACAGAGGAUAUACUAUUUUAUGUGUUUAUUGUUUUAAACAUGAGGAUCACCCAUGUAGAAGGCUGAAUAA | – | – | 29.4 nM | 40.5 nM |
| CCUGCACAUGAGGAUCACCCAUGUUAGGAUAUCUCGCCGUCGGCUUGCCGACGGUAUUAGAGAAGGGACAAGGG | – | – | 34.7 nM | 45.5 nM |
| GCUGUGGCAUGAGGAUAUGGUCAGCUUUGCUGACCAGAAGGCAUGUCAAUAGACAUGAGGAUCACCCAUGUAGUUAACACAGCA | 572 nM | 40.7 nM | – | – |
| GUAUAUAGUGUGAGGAUAUGCUGGUCCUUGGAUCAGCAGAAGGCACAUGAGGAUCACCCAUGUAGUUUAUUUUA | – | – | 30.6 nM | 89.4 nM |
| CUUCGACAUGAGGAUCACCCAUGUCAGGAUAUUGUUUAUCUGGUGUUGUCCAGAUAUGCAAGAAGGGAUGUGUG | – | – | 38.4 nM | 38.1 nM |
| CCGGAAAUGAAGGAUAUAGGAGUCGAUAGACACCUAGAAGGUCAUACAUGAGGAUCACCCAUGUGUCCUACCGG | – | – | 15.2 nM | 31 nM |
| GUUAGUUAAGGAUAUACUGGGAGCUGCGGCGUCUCGCCGCAACAUGAGGAUCACCCAUGUAGAAGGUGACCGUU | – | – | 640 nM | 285 nM |
| CUUUUGUGAGGAUAUUAGUAGUAAAUUAAUAAAAUUACUACUGAGAAGGCACAUGAGGAUCACCCAUGUUCCUC | – | – | 30.8 nM | 190 nM |
| GUGGUCUGACAUGAGGAUCACCCAUGUGGAAUAAAUACGGGUUAGGAUAUCUUGAGGAUCACCCAAGAGAAGGGAUGGAUGGUC | 100 nM | 106 nM | – | – |
| UUUGUAUAGGUAGGAUAUACUUUCAAUUUUUUUUUCCUUACAUGAGGAUCACCCAUGUUUACAUUGUAGAAGGACCUCAUUGUU | – | – | 250 nM | 326 nM |
| UACAUUACUGAGAAGGGAUAUAUAUAAUUUUAGUCAGGAUAUCGAUACAGUGCAGCAUGAGGACAUGAGGAUCACCCAUGUAUU | 20.5 nM | 17 nM | – | – |
| CUUUGACAUGAGGAUCACCCAUGUGAGGAUAUGAUGCGAUCGUCGAAAGACGAUAGCAUCAGAAGGCACAUAUG | – | – | 85.7 nM | 238 nM |
| AUCCUGCGAGGAUAUACAUAGUUUUGUUUGUUUUGUCUCAAACAUGAGGAUCACCCAUGUAGAAGGUGCGUCAC | – | – | 155 nM | 130 nM |
| AGGAGACAUGAGGAUCACCCAUGUGCACGUGGACGAGGAUAUGCUAGUAGAAGAUAGAAUGCAGAAGGCGUAAGAA | 75.7 nM | 76.8 nM | – | – |
| UCCUCGGUACGAGGAUAUUCACGACGGUGUUCGGAAGAAGGCGUACAUGAGGAUCACCCAUGUCCGUCGAAAGGACUAACCGGG | – | – | 49 nM | 68.5 nM |
| ACAUGAGGAUCACCCAUGUGAGGAUCACCCAUGUUAUAUUUCAGAAGGCUCGUUUGUUUGAGGAGAGAGGAUAUGGAAUAUAGG | – | – | 127 nM | 84.7 nM |
| CUUUUGUGAGGAUAUCAGUAGUAAUAAUAUAAAAUUACUACUGAGAAGGCACAUGAGGAUCACCCAUGUUCCUC | – | – | 37.2 nM | 185 nM |
| AUAGCACAUGAGGAUCACCCAUGUGAGGAUAUUAGACCAUGGCUCUCAAAGACCAUGCUGAGAAGGCACUCGGG | – | – | 35.5 nM | 82.5 nM |
